The list is not random: actives were taken first. Their share in the collection is about 1.9%.
bCat nuc transl = beta-catenin nuclear translocation modulation; HeLa beta-catenin nuclear translocation, immunofluorescence imaging; nuclear translocation activity, % at 5 µM; actives 0.3% (n = 190,000);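 active = nuclear translocation activity above 50% at 5 µM, with a well cell count of 50 or more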;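 also: per-cell ratio of nuclear to cytoplasmic median beta-catenin stain intensity; plate controls were DMSO negative control for no effect and GSK-3 inhibitor IX positive control for full effect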
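Test system: human HeLa cells, native beta-catenin. Compound dosing: 5 µM primary single dose, 0.1% DMSO, 0.02–20 µM confirmation series. Incubation: compound exposure 24 h at 37°C. Detection: beta-catenin immunostaining with DAPI counterstain, 20x imaging, 6 fields/well. Read-out basis: Nuclear/cytoplasmic beta-catenin signal ratio, % activation.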
ROMK mod = modulators of human ROMK potassium channel; P48048; Tet-inducible ROMK, thallium flux fluorescence; actives lie on both sides; B-score at 10 µM; actives 2% (n = 130,000); AID 1918;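 active = signal ratio slope over the read window, or its plate-corrected B-score, at least 3 SD from the plate mean, either direction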;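 also: B-score of the F/F0 ratio slope over 7 to 12 s after thallium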
Target sequence (P48048 whole entry, looked up): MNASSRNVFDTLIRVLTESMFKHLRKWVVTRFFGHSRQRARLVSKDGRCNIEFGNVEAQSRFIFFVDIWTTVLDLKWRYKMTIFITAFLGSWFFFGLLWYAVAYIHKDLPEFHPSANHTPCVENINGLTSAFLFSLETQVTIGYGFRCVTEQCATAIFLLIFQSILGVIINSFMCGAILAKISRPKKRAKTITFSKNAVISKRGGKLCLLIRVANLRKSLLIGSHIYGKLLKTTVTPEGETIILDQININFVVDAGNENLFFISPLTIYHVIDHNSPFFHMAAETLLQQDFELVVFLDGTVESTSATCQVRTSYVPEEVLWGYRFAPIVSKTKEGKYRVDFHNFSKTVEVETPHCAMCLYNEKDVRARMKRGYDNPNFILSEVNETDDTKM
MT stabilize HCS = microtubule stabilizers in HeLa cells | HeLa tubulin immunostaining HCS, 24 h; share of cells brighter than vehicle mean+2SD | % tubulin-high responders, % at 10 µM | actives 0.83% (n = 200,000) | AID 2205;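 active = plate Z-score above 3 for both tubulin-high and condensed-nucleus cell shares, with cell loss under 80%, at 10 µM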;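 also: anti alpha tubulin signal scored within the nucleus-defined area of each cell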
An asterisk follows results filed as active; . = no result given.

SMILES	bCat nuc transl	ROMK mod	MT stabilize HCS
CCNC(=S)N1CCc2ccccc2C1	2	-0.59	2
CC(=O)Oc1ccc(-c2ccc(C(=O)Nc3cccc(S(=O)(=O)N4CCOCC4)c3)cc2)cc1	0	0.45	10
COc1cccc(CNC(=O)Cn2ncc3c(=O)oc4ccccc4c32)c1	1	-0.62	.
COc1ccc(NC(=O)c2ccccc2)c([N+](=O)[O-])c1	-2	0.37	4
O=C(N/N=C/c1ccccn1)c1cc(-c2ccccc2)nc2ccccc12	0	.	.
O=Cc1cc2ccccc2nc1SCc1ccc(Cl)c(Cl)c1	3	.	18*
CC(C)OCCCNC(=S)Nc1ccc(S(N)(=O)=O)cc1	.	.	2
C/C(CC(=O)Nc1cccnc1)=N\NC(=O)C(C)Oc1ccc(Cl)cc1Cl (centres undefined)	1	.	.
CC1CCCC(C)N1C(=S)SCC(=O)O (centres undefined)	0	-0.21	6
Clc1ccc(C2=Nn3c(nnc3-c3n[nH]c4c3CCC4)SC2)cc1	4	.	32*
N=c1c2c(-c3ccccc3)c(-c3ccccc3)n(Cc3ccco3)c2ncn1Cc1ccccc1	.	-4.8*	5
COc1ccc(C(=O)c2cc([N+](=O)[O-])ccc2N2CCN(C)CC2)cc1	74*	1.8	14*
O=C(NCc1ccncc1)C(=O)NC1CC1	0	0.7	2
CC1(C)Oc2ccc(C(=O)N3CCc4ccccc43)cc2N(CC(=O)N2CCCC2)C1=O	-1	3.8*	5
O=c1c2ccccc2nc(-c2ccc(Cl)cc2Cl)n1O	-1	0.58	3
Cc1nn(-c2ccccc2)c2sc(C(=O)NC3CC3)cc12	1	.	4
COCCNC(=O)c1cc2c(=O)n(C)c3ccccc3c2n1C	.	.	5
Cc1ccc(S(=O)(=O)/N=C/c2cc(Br)ccc2O)cc1	-1	0.76	3
O=C(/C=C/c1cccs1)N1CCC2(CC1)Oc1ccc(Cl)cc1C(=O)C21CC(c2cccnc2)=NO1 (centres undefined)	52*	.	.
Cc1cc(-c2ccccc2)n(-c2cc(N/N=C/c3ccccc3O)ncn2)n1	128*	2.4	11
O=C(Nn1cnnc1)c1cc(-c2cccc(Br)c2)nc2ccccc12	0	.	.
Cc1ccc(NC(=O)CSc2nnc(-c3ccco3)c(-c3ccco3)n2)cc1	97*	.	29*
CC(=O)c1cc(-c2ccccc2)n(CC(=O)N2CCCC2)c1C	.	0.055	4
CC(=O)C1=C(C)NC(SCC(N)=O)=C(C#N)C1CC(C)C (centres undefined)	-1	-0.34	5
N#Cc1ccc2c(c1)nc1ccccn12	.	.	4
SMILES	bCat nuc transl	ROMK mod	MT stabilize HCS
COc1ccc(/C=N/NC(N)=S)cc1OC(=O)c1ccccc1	0	.	38*
CCCCNc1nc(N(C)c2ccccc2)nc(-n2ccnc2)n1	-2	1.2	7
COc1ccc(N2CCN(C(=O)c3cc4c(-c5cccc(OC)c5)nn(C)c4s3)CC2)cc1	0	.	4
CCOC(=O)N1CCC(NC(=O)CNS(=O)(=O)c2ccc(Br)s2)CC1	3	.	20*
Cc1cc(C(=O)NCCCN2CCN(c3cc(Cl)ccc3C)CC2)n(-c2ccccc2)n1	2	.	1
CN(C)c1ccccc1C(=O)c1ccccc1N(C)C	17	.	55*
CCOc1cc(C)c(C(C)C)cc1S(=O)(=O)n1cnc(C)c1	0	0.4	18*
CCN(CC)c1ccc(NC(=O)c2cccc(F)c2)c(C)c1	26	.	37*
CCCCC(=O)NC(NC(=S)N1CCCCCC1)C(Cl)(Cl)Cl (centres undefined)	-4	.	2
CCn1c(SCC(=O)N/N=C/c2c[nH]c3ccccc23)nnc1-c1ccc(Cl)cc1	35	0.82	12*
Cc1ccc(-n2c(SCC(=O)Nc3cccc(S(=O)(=O)NC4=NCCCCC4)c3)nc3ccccc3c2=O)cc1	-2	.	7
CN(C(=O)COc1ncnc2sccc12)c1ccccc1	1	-0.063	1
COc1cccc(Sc2ccccc2/C=N/NC(N)=O)c1	45	-0.047	15*
CCN(CC(=O)Nc1ccccc1OC)CC(=O)Nc1ccccc1C(F)(F)F	4	-0.38	18*
CC(=O)C1C(=O)c2c(cccc2[N+](=O)[O-])C1=Nc1ccc(S(N)(=O)=O)cc1 (centres undefined)	-1	0.49	3
COc1ccc(Cl)cc1NC(=S)NCCSc1ccc(C)cc1	0	.	7
O=C(NCc1ccco1)c1ccc(COc2cc(Cl)ccc2Cl)cc1	0	.	5
CCOC(=O)c1c(NC(=O)OC)sc2c1CCC2	.	.	3
O=C(Nc1ccccc1-c1ccccc1)NC1CC2CCCC(C1)N2Cc1ccc(F)cc1 (centres undefined)	0	-3	3
O=C(COc1ccccc1-c1ccccc1)N/N=C/c1ccccn1	-2	1	5
Oc1c(Br)cc2oc3c(c2c1CNCc1ccccc1)CCCC3	.	2.9*	3
O=C1CC(c2ccccc2)CC2=C1C=Nc1ccccc1N2 (centres undefined)	4	0.49	21*
CC(C)OC(=O)c1ccc(N)cc1	-2	0.55	2
CC1Cc2ccccc2N1C(=S)NC(=O)c1cccc(Br)c1 (centres undefined)	-2	10*	5
CC(CCc1ccccc1)NC(=O)C(=O)N1CCOCC1 (centres undefined)	0	0.23	1
SMILES	bCat nuc transl	ROMK mod	MT stabilize HCS
Cn1ncc(Cl)c1C(=O)Nc1cccc(Cl)c1	-1	0.36	2
CN(C)c1ccc(/C=N/NC(=O)c2sccc2-n2cccc2)cc1	-2	-0.39	3
CCc1sc(/C=C(/C#N)C(N)=S)cc1[N+](=O)[O-]	-1	-4.4*	4
Cc1c(/C=C/C(=O)c2ccc(C(C)C)cc2)cnn1C	0	2	3
CN(C)c1ccc(/C=N/NC(=O)c2ccccc2)cc1	2	0.72	14*
Cc1ccc(CNC(=O)COC(=O)c2cncc(Br)c2)cc1	-3	-0.12	2
Cc1ccc([N+](=O)[O-])c(C(=O)N/N=C/c2cccs2)c1	2	-0.65	.
C=CCN(CC=C)S(=O)(=O)c1ccc(NC(=S)NC(=O)/C=C/c2cccc3ccccc23)cc1	-3	0.059	2
NC(CO)C12CC3CC(CC(C3)C1)C2 (centres undefined)	-1	-0.54	.
C=CCn1c(SCC(=O)Nc2ccccc2OC)nnc1-c1ccccn1	-1	0.058	24*
O=C(CSc1nc(-c2ccco2)cc(C(F)(F)F)n1)Nc1ccc2c(c1)CCC2	3	.	47*
CCC(C)(C)c1ccc(OCCCC[n+]2ccc(C)cc2)c(C(C)(C)CC)c1	9	-5.9*	57
COc1ccc(Cn2c(C3CC3)nc3ccc(NC(=O)c4ccco4)cc3c2=O)cc1	-1	.	13*
Cc1ccc(SCCNC(=O)/C=C/c2ccc([N+](=O)[O-])cc2)cc1	0	-0.51	2
COc1cc(C(=S)N2CCN(c3ccccc3Cl)CC2)cc(O)c1O	2	-0.83	5
COC(=O)c1ccc(CN2CCN(C(C)C)C(CCO)C2)cc1 (centres undefined)	2	-0.07	2

Source: PubChem BioAssay
